Columns and labels:
Set-up in all cases: dose 2.5 mg/kg, route intraperitoneal
Details in all cases: in vivo, 168 h
Mus musculus [1] = assay: Toxicity in Swiss mouse assessed as increase in myeloperoxidase activity in stomach at 2.5 mg/kg, ip for 7 days by spectrophotometric analysis; type: organism-based
Procedure, shortened: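 Same daily ip dosing for 7 days. Stomach was homogenized in 50 mM K2PO4 pH 6.0 with 0.5% HTAB and spun at 16100g for 2 min. Supernatant was mixed with 50 mM phosphate pH 6.0 containing 0.167 mg/mL o-dianisidine and 0.015% H2O2, then read at 450 nm three times within 1 min. Values came from a neutrophil standard curve, as neutrophils ×10^4/mg tissue.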

Mus musculus [2] = assay: Hepatotoxicity in Swiss mouse assessed as increase in plasma ALT level at 2.5 mg/kg, ip for 7 days; type: toxicity, organism-based
Procedure, shortened: (§1)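 Mice dosed ip once daily for 7 days; the vehicle was saline or Tris/HCl buffer pH 8.0, with the vehicle data pooled. Plasma AST and ALT were measured with a diagnostic kit as markers of hepatotoxicity.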

Mus musculus [3] = assay: Hepatotoxicity in Swiss mouse assessed as increase in plasma AST level at 2.5 mg/kg, ip for 7 days; type: toxicity, organism-based; procedure, shortened: as §1

Measured: Activity

COc1ccc2c(c1)c(CC(=O)O)c(C)n2C(=O)c1ccc(Cl)cc1 [INDOMETHACIN]
Toxic: all assays above
